In ChEMBL document CHEMBL4020718, “Trifluoromethyl arylamides with antileukemia effect and intracellular inhibitory activity over serine/arginine-rich protein kinases (SRPKs)” (Eur J Med Chem, 2017):

Legend:
Assay type in all cases: functional, cell-based; call rule not given here
HL-60 = test: Cytotoxicity against human HL60 cells assessed as reduction in cell viability up to 200 uM after 48 hrs by MTT assay
How it was run: (§1)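 Cells (7x10^4/well) in RPMI-1640 with 10% FBS, 37 °C, 5% CO2; exposed to compound dilutions 0–200 µM (medium with 10% FBS, 0.4% DMSO) for 48 h. MTT added, 3 h at 37 °C, formazan dissolved in DMSO, absorbance 540 nm. IC50 from concentration–response; means ± standard deviation of three independent experiments.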

NALM-6 = test: Cytotoxicity against human NALM6 cells assessed as reduction in cell viability up to 200 uM after 48 hrs by MTT assay; how it was run: as §1
Jurkat = test: Cytotoxicity against human Jurkat cells assessed as reduction in cell viability up to 200 uM after 48 hrs by MTT assay; how it was run: as §1
[1] = Homo sapiens, NALM-6, 48 h, read-out: IC50
[2] = Homo sapiens, HL-60, 48 h, read-out: IC50

SMILES	IC50 (HL-60; hl-60)	IC50 (NALM-6; nalm-6)	IC50 (Jurkat; jurkat)	IC50 (NALM-6; [1]) [µM]	IC50 (HL-60; [2]) [µM]	IC50 (Jurkat; Homo sapiens, Jurkat, 48 h, read-out: IC50) [µM]
O=C(Nc1cc(C(F)(F)F)ccc1N1CCOCC1)c1ccncc1	Not Active	Not Active	Not Active	–	–	–
O=C(Nc1cc(C(F)(F)F)ccc1N1CCCC1)c1cccnc1	Not Active	Not Active	Not Active	–	–	–
O=C(Nc1cc(C(F)(F)F)ccc1Nc1ccc(Br)cc1)c1ccncc1	Not Active	–	Not Active	51.9	–	–
O=C(Nc1cc(C(F)(F)F)ccc1N1CCOCC1)c1cccnc1Cl	Not Active	Not Active	Not Active	–	–	–
O=C(Nc1cc(C(F)(F)F)ccc1N1CCCC1)c1cccnc1Cl	Not Active	Not Active	Not Active	–	–	–
CCN(CC)c1ccc(C(F)(F)F)cc1NC(=O)c1ccncc1	–	–	Not Active	63.6	89.7	–
O=C(Nc1cc(C(F)(F)F)ccc1N1CCOCC1)c1cccnc1	Not Active	Not Active	Not Active	–	–	–
O=C(Nc1cc(C(F)(F)F)ccc1N1CCCC1)c1ccccc1	Not Active	Not Active	Not Active	–	–	–
O=C(Nc1cc(C(F)(F)F)ccc1N1CCOCC1)c1ccccc1	Not Active	Not Active	Not Active	–	–	–
CCN(CC)c1ccc(C(F)(F)F)cc1NC(=O)c1cccnc1	–	–	Not Active	63.2	71	–
CCN(CC)c1ccc(C(F)(F)F)cc1NC(=O)c1cccnc1Cl	–	Not Active	–	–	84.1	88.4
